The source of these data is ChEMBL document CHEMBL1123878, “Potential antitumor agents. 50. In vivo solid-tumor activity of derivatives of N-[2-(dimethylamino)ethyl]acridine-4-carboxamide” (J Med Chem, 1987).

Activity calls are given as the source filed them. The calls are words filed in the database; no cut-off is given here.

One may read the IC50 as the concentration that gives 50% inhibition. Higher therefore signals lower potency. One may read the ILS as the gain in survival time of treated over control animals, in per cent. One may read the pKa as the pH at which an ionisable group is half protonated.

The test system of one data set is L1210. Put plainly: Inhibition murine leukemia L1210 cell growth in culture. In kind it is functional, cell-based. The conditions noted are these: Mus musculus. Put shortly:
(§1)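 IC50 is the drug concentration, in nM, that inhibits growth of the cultured cell line by 50%.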

In data set [1] the test system is Lewis lung carcinoma cell line. Put plainly: Percentage increase in life span of tumor bearing animals compared to non treated, tumor-bearing controls when treated at the optimal dose of 150 mg/kg/day intraperitoneally. The settings on record: Mus musculus, ip, route intraperitoneal. In kind it is functional.
The next data set has as its system HCT-8. Put plainly: Inhibition of human colon tumor (HCT-8) cell growth in culture. It counts as functional, cell-based. Put shortly: as §1
Data set [2] is described as follows: Lipophilicity index (Rm) (HPLC). It counts as physicochemical.
Data set [3] relates to P388. Put plainly: Percentage increase in life span of compound-treated, tumor bearing animals compared to non treated, tumor-bearing controls when treated at the optimal dose of 150 mg/kg/day intraperitoneally. It counts as functional. The settings on record: Mus musculus, P388, ip; route intraperitoneal.
The nature of data set [4]: Selectivity ratio of IC50 of HCT to IC50 of L1210 cell lines. It counts as functional.
In data set [5] the test system is Lewis lung carcinoma cell line. Put plainly: Percentage increase in life span of tumor bearing animals compared to non treated, tumor-bearing controls when administered intraperitoneally; IA denotes inactive. In kind it is functional. The settings on record: Mus musculus. The gist of the method: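 Drug was given ip in 0.1 mL 30% v/v ethanol/water. For P388, 10^6 cells were inoculated ip and dosing was on days 1, 5 and 9, with >20% significant. For Lewis lung, 10^6 cells were inoculated iv and dosing was on days 5, 9 and 13, with >40% significant. The read-out is % lifespan increase over untreated controls.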

The test system of data set [6] is P388. Put plainly: Percentage increase in life span of tumor bearing animals compared to non treated, tumor-bearing controls when treated at the optimal dose of 13.3 mg/kg/day intraperitoneally. In kind it is functional. The settings on record: Mus musculus, P388, ip; route intraperitoneal.
For data set [7], the system named is P388. Put plainly: Percentage increase in life span of tumor bearing animals compared to non treated, tumor-bearing controls when treated at the optimal dose of 66 mg/kg/day intraperitoneally. In kind it is functional. The settings on record: Mus musculus, P388, ip; route intraperitoneal.
A short description of data set [8]: Base strength is expressed as pKa, determined in water at 25 degrees Centigrade by spectrophotometric method. In kind it is physicochemical.
For data set [9], the system named is P388. Put plainly: Percentage increase in life span of tumor bearing animals compared to non treated, tumor-bearing controls when treated at the optimal dose of 100 mg/kg/day ip (P388). It counts as functional. The settings on record: Mus musculus, route intraperitoneal.
In data set [10] the test system is Lewis lung carcinoma cell line. Put plainly: Percentage increase in life span of tumor bearing animals compared to non treated, tumor-bearing controls when treated at the optimal dose of 150 mg/kg/day ip (LL). It counts as functional. The conditions noted are these: Mus musculus.
Data set [11] concerns P388. Put plainly: Percentage increase in life span of tumor bearing animals compared to non treated, tumor-bearing controls when treated at the optimal dose of 225 mg/kg/day ip (P388). In kind it is functional. The conditions noted are these: Mus musculus, route intraperitoneal.
Data set [12] concerns Lewis lung carcinoma cell line. Put plainly: Percentage increase in life span of tumor bearing animals compared to non treated, tumor-bearing controls when treated at the optimal dose of 45 mg/kg/day intraperitoneally. It counts as functional. The settings on record: Mus musculus, ip, route intraperitoneal.
Data set [13] has as its system P388. Put plainly: Percentage increase in life span of tumor bearing animals compared to non treated, tumor-bearing controls when treated at the optimal dose of 65 mg/kg/day intraperitoneally. It counts as functional. The settings on record: Mus musculus, P388, ip; route intraperitoneal.
Data set [14] relates to P388. Put plainly: (§2) Percentage increase in life span of tumor bearing animals compared to non treated, tumor-bearing controls when treated at the optimal dose of 20 mg/kg/day intraperitoneally. In kind it is functional. The settings on record: Mus musculus, P388, ip; route intraperitoneal.
Data set [15] relates to Lewis lung carcinoma cell line. The description is as §2. It counts as functional. The conditions noted are these: Mus musculus, ip, route intraperitoneal.

Turning to `Cc1cccc2nc3c(C(=O)NCCN(C)C)cccc3cc12.Cl.Cl.O.O`, the IC50 in the data set with L1210 amounted to 140 nM; in the data set with HCT-8, 980 nM. The results for the ILS at 150 mg/kg/day (in [1]; with P388 [3]) were 60% and 61%, respectively. In data set [2], this compound came in with a Rm of -0.12. Also, the Ratio in [4] was 7.
`Cl.Cl.NCCNC(=O)c1cccc2cc3ccccc3nc12`: the ILS entry in data set [5] was “inactive”. Also, the values for the IC50 in the data set on L1210 and in the data set on HCT-8 were 275 nM and 1600 nM, respectively. In [2], the Rm is reported as -0.28. In the data set on P388 [6], the ILS at 13.3 mg/kg/day amounted to 24%. The Ratio in data set [4] stood at 5.8.
Take `CN(C)CCNC(=O)c1cccc2cc3ccccc3nc12.Cl.Cl`: the IC50 stood at 105 nM in the data set with L1210 and 900 nM with HCT-8. Also, the ILS at 66 mg/kg/day with P388 [7] came out at 91%. In data set [2], this compound showed a Rm of -0.2. For the same compound, the pKa in [8] is 3.54. In data set [4], the Ratio is on record as 8.6.
Regarding `CN(C)CCCCCCNC(=O)c1cccc2cc3ccccc3nc12.Cl`, the IC50 in the data set on L1210 is 550 nM; with HCT-8, 1960 nM. Further, the Rm in data set [2] is 0.28. Also, the ILS at 100 mg/kg/day with P388 [9] was 32%. Besides, in data set [10], the ILS result is “inactive”. The Ratio in data set [4] is 3.6.
With `CN(C)CCCCCNC(=O)c1cccc2cc3ccccc3nc12.Cl`, the half-inhibitory concentration (IC50) with L1210 was 450 nM; in the data set with HCT-8, 1800 nM. Also, in the data set with P388 [11], the ILS at 225 mg/kg/day was 34%. Besides, the Rm in data set [2] worked out at 0.12. Also, the ILS at 150 mg/kg/day in [10] (route intraperitoneal) was 83%. Besides, the Ratio in [4] amounted to 4.
`COc1cccc2cc3cccc(C(=O)NCCN(C)C)c3nc12.Cl`: the half-inhibitory concentration (IC50) in the data set with L1210 is 12 nM; with HCT-8, 180 nM. This compound yielded an ILS at 45 mg/kg/day in [12] of 54%. Further, the Rm in [2] is reported as -0.31. This compound also yielded an ILS at 65 mg/kg/day in the data set on P388 [13] of 70%. The pKa in [8] was determined as 3.87. In addition, the Ratio in data set [4] is listed as 15.
In the data set on L1210, `CN(C)CCNC(=O)c1cccc2cc3cccc(Cl)c3nc12.Cl.Cl` showed an IC50 of 6.9 nM. In [2], this compound registered a Rm of -0.21. Besides, the values for the ILS at 20 mg/kg/day (with P388 [14]; in data set [15]) were 91% and 92%, respectively.
